From PubChem
Lung fibro prol = antiproliferative effect on LL 47 fibroblasts – human, LL 47 cells, CellTiter-Glo luminescence, primary screen; LL 47 human lung fibroblast viability, ATP luminescence; stronger effect = lower value; viability, % at 10 µM; hit rate 1.1% among 85,000; AID 719, 2007;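 active means viability at or below 50% in the single dose screen; inactive means viability above 50%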;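 further: compound exposure lasted 72 h before the ATP readout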
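Material: human lung fibroblast line LL 47, low passage; Evaluation: viability percentage against median untreated-cell control; Buffer or medium: 15% FBS in IMEM; Incubation: 72 h compound exposure at 37 °C after overnight plating; Dosing: 0.1% DMSO in all compound wells; Measured by: CellTiter-Glo luminescence.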
HUVEC inhibit = inhibitors of HUVEC proliferation, primary screen, cell-based, 384-well; CellTiter-Glo luminescence, 72 h; stronger effect = lower value; viability, % at 10 µM (by protocol); hit rate 1.1% among 86,000;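 active means viability at or below 30%; inactive means viability above 30%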
PTEN del growth = growth suppression of PTEN-null HCT116, primary screen, cell-based, CellTiter-Glo; HCT116 PTEN-null viability, 60 h; stronger effect = lower value; viability, % at 10 µM; hit rate 1.2% among 140,000;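 active means viability at or below a set limit, 4 SD under the median of all tested compounds, cut at about 3.7% in these data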;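 further: PTEN knockout HCT116 line with beta catenin targeted HCT116 as companion control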
bCat KO growth = primary screen for growth suppressors in beta-catenin knockout HCT116 cells (colon tumor, human) | HCT116 beta-catenin knockout viability, CellTiter-Glo, 60 h; stronger effect = lower value | viability, % at 10 µM | hit rate 1.5% among 140,000;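 active means viability at or under a set limit, the compound median less 4 SD, cut at about 6% in these data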
H69AR inhibit = proliferation blockers of H69AR lung cancer cells, primary screen, cell-based, human, 86K library | hit rate 6% among 85,000 | H69AR lung tumor viability, ATP luminescence, 72 h; stronger effect = lower value | viability, % at 10 µM | AID 598, 2007;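 active means viability at or below 40%; inactive means viability above 40%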;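 further: multidrug resistant small cell line overexpressing MRP-1 efflux transporter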
A number is an active result. This is one part of a sample in which hits are shown more often than they occur.

For COc1ccc(-c2cc(-c3cc(OC)ccc3O)[nH]n2)cc1 the results were Lung fibro prol inactive, HUVEC inhibit inactive, PTEN del growth inactive, bCat KO growth inactive and H69AR inhibit 28.3.
For CN1CCN(CCOC2Cc3ccccc3Sc3ccc(Cl)cc32)CC1 (stereo not given) the results were PTEN del growth inactive and bCat KO growth inactive.
`COc1ccc(C(=O)Nc2cccc(-c3nnc(-c4ccco4)o3)c2)cc1` gave Lung fibro prol inactive, HUVEC inhibit inactive, PTEN del growth inactive, bCat KO growth inactive and H69AR inhibit 24.
CCC(NC(=O)NCc1cccnc1)(C(F)(F)F)C(F)(F)F was read as Lung fibro prol inactive, HUVEC inhibit inactive, PTEN del growth inactive, bCat KO growth inactive and H69AR inhibit inactive.
Cc1c(C(=O)Nc2ccc(F)cc2)oc2ccc(S(=O)(=O)N3CCC4(CC3)OCCO4)cc12 was read as Lung fibro prol inactive, HUVEC inhibit inactive, PTEN del growth inactive, bCat KO growth inactive and H69AR inhibit 33.
`COc1ccc(-c2cc(=O)oc3cc(OCc4nn[nH]n4)ccc23)cc1` gave Lung fibro prol inactive, HUVEC inhibit inactive, PTEN del growth inactive, bCat KO growth inactive and H69AR inhibit inactive.
For Cc1ccc(NC(=O)/C=C/c2ccc([N+](=O)[O-])s2)cc1 the results were PTEN del growth inactive and bCat KO growth inactive.
For O=c1c2ccccc2nc(/C=C/c2ccc([N+](=O)[O-])cc2)n1CCCO the results were PTEN del growth inactive and bCat KO growth inactive.
For CCCCOc1ncnc2c1[nH]c1ccc(F)cc12 the results were Lung fibro prol inactive, HUVEC inhibit inactive, PTEN del growth inactive, bCat KO growth inactive and H69AR inhibit inactive.
CN(C)CC(C(=O)c1ccccc1)c1ccccc1 (stereo not given) was read as Lung fibro prol 17, HUVEC inhibit inactive, PTEN del growth 1.0, bCat KO growth 1.4 and H69AR inhibit 0.1.
Cc1ccc(NC(=O)c2ccc(NCCN)c([N+](=O)[O-])c2)cc1Cl was read as PTEN del growth inactive and bCat KO growth 3.4.
CSc1c(CC(=O)Nc2ccccc2)n(Cc2ccccc2)c2ccccc12 was read as PTEN del growth inactive and bCat KO growth inactive.
`Cc1cccc(NC2=Nc3ccccc3N3C2=Nc2c(c(C)nn2-c2ccccc2)C3c2ccc(O)c(O)c2)c1` (stereo not given) gave Lung fibro prol 45, HUVEC inhibit inactive, PTEN del growth 1.1, bCat KO growth 2.3 and H69AR inhibit 1.1.
O=C(Cc1ccc(-n2cccc2)cc1)NCc1cccs1 was read as Lung fibro prol inactive, HUVEC inhibit inactive, PTEN del growth inactive, bCat KO growth inactive and H69AR inhibit 28.9.
Screening O=C(Nc1ccc2c(c1)OCO2)NC1(C(F)(F)F)Oc2ccccc2O1 returned Lung fibro prol inactive, HUVEC inhibit inactive, PTEN del growth inactive, bCat KO growth inactive and H69AR inhibit 26.
Screening CN(C)c1cc(-c2ccccc2)nc(N)n1 returned Lung fibro prol inactive, HUVEC inhibit inactive, PTEN del growth inactive, bCat KO growth inactive and H69AR inhibit 39.9.
`Cc1nn(CC(O)CN2c3ccccc3Sc3ccccc32)c(C)c1Br` (stereo not given) gave Lung fibro prol inactive, HUVEC inhibit inactive, PTEN del growth inactive, bCat KO growth inactive and H69AR inhibit 27.
For CNC(=O)c1ccc(-c2sc3nc(N4CCOCC4)c4c(c3c2N)CC(C)(C)OC4)o1 the results were Lung fibro prol inactive, HUVEC inhibit inactive, PTEN del growth inactive, bCat KO growth inactive and H69AR inhibit inactive.
COc1ccc(-c2nc3c(c4nnc(SC(C)C(=O)Nc5ccccc5)n24)COC(C)(C)C3)cc1 (stereo not given) was read as PTEN del growth inactive and bCat KO growth 5.2.
Cc1ccc(NCC(=O)N/N=C\c2ccc([N+](=O)[O-])o2)cc1 was read as PTEN del growth inactive and bCat KO growth 5.8.
For COc1ccc(-n2nnnc2SCC(=O)c2cccc(OC)c2)cc1 the results were Lung fibro prol inactive, HUVEC inhibit inactive, PTEN del growth inactive, bCat KO growth inactive and H69AR inhibit inactive.
Screening Cc1c(C(=O)Nc2cccc(Cl)c2)oc2ccc(S(=O)(=O)N3CCC4(CC3)OCCO4)cc12 returned Lung fibro prol inactive, HUVEC inhibit inactive, PTEN del growth inactive, bCat KO growth inactive and H69AR inhibit 13.
`Cn1c(C2CCCN2C(=O)OC(C)(C)C)n[nH]c1=S` (stereo not given) gave Lung fibro prol inactive, HUVEC inhibit inactive, PTEN del growth inactive, bCat KO growth inactive and H69AR inhibit 1.8.
Screening Cc1csc(NC(=O)CCSCCc2ccccn2)n1 returned Lung fibro prol inactive, HUVEC inhibit inactive, PTEN del growth inactive, bCat KO growth inactive and H69AR inhibit inactive.
Cc1cccc2cc3c(N)c(C(=O)N4CCOCC4)sc3nc12 was read as Lung fibro prol inactive, HUVEC inhibit inactive, PTEN del growth inactive, bCat KO growth inactive and H69AR inhibit 18.
COc1ccc(C)cc1NC(=O)C(Sc1nnc(-c2ccncc2)n1-c1ccc(Cl)cc1)c1ccccc1 (stereo not given) was read as PTEN del growth inactive and bCat KO growth inactive.
For CC(C)(C)c1ccc(C(=O)NCCCN2CCN(CCCNC(=O)c3ccc(C(C)(C)C)cc3)CC2)cc1 the results were PTEN del growth 1.8 and bCat KO growth 1.3.
Screening Nc1nc(SCC(=O)C23CC4CC(CC(C4)C2)C3)n[nH]1 returned Lung fibro prol inactive, HUVEC inhibit inactive, PTEN del growth inactive, bCat KO growth inactive and H69AR inhibit inactive.
`CCc1cc2cc(C)ccc2nc1SCC(=O)Nc1cc(C)on1` gave Lung fibro prol inactive, HUVEC inhibit inactive, PTEN del growth inactive, bCat KO growth inactive and H69AR inhibit inactive.
For COc1ccccc1Cn1c(=O)c2ccccc2n2c(Sc3ncnc4sccc34)nnc12 the results were Lung fibro prol inactive, HUVEC inhibit inactive, PTEN del growth inactive, bCat KO growth inactive and H69AR inhibit 1.4.
For CS(=O)(=O)N1CCN(c2ccc(NC(=O)c3ccc(-c4ccc(Cl)cc4)o3)cc2)CC1 the results were Lung fibro prol inactive, HUVEC inhibit inactive, PTEN del growth inactive, bCat KO growth inactive and H69AR inhibit 29.
Screening Cc1nn(-c2ccccc2)c2c1/C(=N/O)CC(C)(C)C2 returned Lung fibro prol inactive, HUVEC inhibit inactive, PTEN del growth inactive, bCat KO growth inactive and H69AR inhibit 30.0.
